Measured values published in ChEMBL document CHEMBL3808330, “Peroxide Natural Products from Plakortis zyggompha and the Sponge Association Plakortis halichondrioides-Xestospongia deweerdtae: Antifungal Activity against Cryptococcus gattii” (J Nat Prod, 2016).
In brackets after ≈: the same amount, converted by molar mass.

Legend:
[1] = tested on: Cryptococcus gattii species complex; assay: Antifungal activity against Cryptococcus gattii after 48 hrs by microbroth dilution method; type: functional, Cryptococcus bacillisporus
In short: (§1)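 Microbroth dilution per CLSI protocol in antibiotic medium 3; growth read as optical density at 590 nm in microplate wells; MIC90 reported. C. albicans ATCC 14503; C. krusei patient isolate from UC Davis clinical microbiology; C. gattii and C. grubii strains gifted from UC Davis.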

[2] = tested on: Candida albicans; assay: Antifungal activity against Candida albicans ATCC 14503 after 48 hrs by microbroth dilution method; type: functional; conditions: ATCC 14503, 48 h; in short: as §1
[3] = tested on: Cryptococcus neoformans; assay: Antifungal activity against Cryptococcus grubii after 48 hrs by microbroth dilution method; type: functional; in short: as §1
[4] = tested on: Pichia kudriavzevii; assay: Antifungal activity against fluconazole-resistant Candida krusei after 48 hrs by microbroth dilution method; type: functional; in short: as §1
[5] = Stability assessed as drug degradation under ambient conditions by 1H-NMR spectroscopic method; type: physicochemical
[6] = Drug degradation in presence of 3-tert-butyl-4-hydroxy-5-methylphenyl sulfide at -20 degC after 12 hrs by 1H-NMR spectroscopic method; type: physicochemical
[7] = Drug degradation in presence of 3-tert-butyl-4-hydroxy-5-methylphenyl sulfide at -20 degC after 48 hrs by 1H-NMR spectroscopic method; type: physicochemical

Structure (SMILES)	MIC90 [1] [µM]	MIC90 [2] [µM]	MIC90 [3] [µM]	MIC90 [4] [µM]	Stability [5]	Stability [6]	Stability [7]
CCCCCC[C@]1(CC)C[C@H](CC)[C@H](CC(=O)O)OO1	9.6 (≈ 2.75 µg/mL)	22 (≈ 6.3 µg/mL)	6 (≈ 1.72 µg/mL)	4.3 (≈ 1.23 µg/mL)			
CCCCC[C@]1(CC)C[C@H](CC)[C@H](CC(=O)O)OO1	36 (≈ 9.81 µg/mL)	27 (≈ 7.35 µg/mL)	26 (≈ 7.08 µg/mL)	10 (≈ 2.72 µg/mL)			
CC(=C\Cc1ccccc1)/C=C(\C)C[C@@H](C)C[C@@]1(C)C[C@@](C)(CC(=O)O)OO1	> 100	> 100			Unstable	Stable	Unstable
C/C(=C\C=C\Cc1ccccc1)C[C@@H](C)C[C@@]1(C)C[C@@](C)(/C=C/C(=O)O)OO1	> 100	> 100			Unstable	Stable	Unstable
CC(=C\Cc1ccccc1)/C=C(\C)C[C@@H](C)C[C@@]1(C)C[C@@](C)(/C=C/C(=O)O)OO1	> 100	> 100			Unstable	Stable	Unstable
CCCCCC[C@]1(CC)C[C@H](CC)[C@H](CC(=O)OC)OO1	> 100	> 100					
CCCCC[C@]1(CC)C[C@H](CC)[C@H](CC(=O)OC)OO1	> 100	> 100					
C[C@H](CCCCCCCCCc1ccccc1)C[C@]1(C)C[C@H](C)[C@H](CC(=O)O)OO1	2.4 (≈ 1 µg/mL)	13 (≈ 5.44 µg/mL)	3.4 (≈ 1.42 µg/mL)	2.7 (≈ 1.13 µg/mL)			
CCCCC[C@]1(CC)C[C@H](CC)[C@@H]([C@H](O)C(=O)O)O1	> 100	> 100					
